Experiments:
[1] = Anticancer activity against Syrian golden hamster BHK21 cells at 1 uM after 48 hrs by SRB assay; assay type: functional; details: Mesocricetus auratus, BHK-21, 48 h; read-out: GI
Outline: (§1)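 RPMI-1640 culture with 10% heat-inactivated FBS, 2 mM glutamine, 1 mM pyruvate and penicillin/streptomycin at 37 °C, 5% CO2. Cells per 96-well well: H157 10⁴, BHK-21 5×10⁴. After 24 h, monolayers were exposed to 100, 10, 1 or 0.1 µM compound for 48 h, with vincristine as standard. Cells were fixed in cold 50% TCA (4 °C, 1 h) and stained with 0.4% SRB in 1% acetic acid (30 min). Dye was dissolved in 10 mM Tris and read at A490 minus A630. Read-out was percent inhibition.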

[2] = test system: Leishmania major; assay: Antileishmanial activity against promastigote form of Leishmania major at 10 uM after 72 hrs by MTT assay; assay type: functional
Outline: (§2)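 Log-phase promastigotes grown at 25 °C in phenol-red-free D-MEM/F-12 with 10% heat-inactivated FBS, washed in PBS, seeded at 2.5×10⁶/mL (100 µL/well). Compounds in triplicate wells, 72 h at 25 °C; amphotericin B standard. MTT (5 mg/mL stock) 3 h, stopped with 50% isopropanol/10% SDS, OD570 minus 690. Percent inhibition vs control; mean ± SEM of three independent experiments.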

[3] = test system: NCI-H157; assay: Anticancer activity against human NCI-H157 cells at 100 uM after 48 hrs by SRB assay; assay type: functional; details: NCI-H157, 48 h, read-out: GI; outline: as §1
[4] = test system: NCI-H157; assay: Anticancer activity against human NCI-H157 cells at 0.1 uM after 48 hrs by SRB assay; assay type: functional; details: NCI-H157, 48 h, read-out: GI; outline: as §1
[5] = target: Acetylcholinesterase (Electrophorus electricus, UniProt O42275); assay: (§3) Inhibition of electric eel acetylcholinesterase using acetylthiocholine iodide as substrate preincubated for 10 mins before substrate addition after 15 mins by Ellman's method
[6] = target: Intestinal-type alkaline phosphatase (Bos taurus, UniProt P19111); assay: (§4) Inhibition of calf intestinal alkaline phosphatase using p-nitrophenyl phosphate as substrate preincubated for 10 mins before substrate addition after 30 mins
[7] = test system: Leishmania major; assay: Antileishmanial activity against promastigote form of Leishmania major at 100 uM after 72 hrs by MTT assay; assay type: functional; outline: as §2
[8] = Anticancer activity against Syrian golden hamster BHK21 cells at 0.1 uM after 48 hrs by SRB assay; assay type: functional; details: Mesocricetus auratus, BHK-21, 48 h; read-out: GI; outline: as §1
[9] = test system: Leishmania major; assay: Antileishmanial activity against promastigote form of Leishmania major at 0.1 uM after 72 hrs by MTT assay; assay type: functional; outline: as §2
[10] = test system: NCI-H157; assay: Anticancer activity against human NCI-H157 cells at 1 uM after 48 hrs by SRB assay; assay type: functional; details: NCI-H157, 48 h, read-out: GI; outline: as §1
[11] = target: Cholinesterase (Homo sapiens, UniProt P06276); assay: Inhibition of human BChE using butyrylthiocholine iodide as substrate preincubated for 10 mins before substrate addition after 15 mins by Ellman's method
Outline: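 Ellman assay in 50 mM Tris-HCl, 0.1 M NaCl, 0.02 M MgCl2, pH 8.0, with DMSO at 1% final. hBChE (3.4 U/mg) is preincubated with compound for 10 min at 25 °C. Blanks lack enzyme or substrate. IC50 from linear regression.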

[12] = test system: Leishmania major; assay: Antileishmanial activity against promastigote form of Leishmania major at 1 uM after 72 hrs by MTT assay; assay type: functional; outline: as §2
[13] = test system: NCI-H157; assay: Anticancer activity against human NCI-H157 cells at 10 uM after 48 hrs by SRB assay; assay type: functional; details: NCI-H157, 48 h, read-out: GI; outline: as §1
[14] = Anticancer activity against Syrian golden hamster BHK21 cells at 100 uM after 48 hrs by SRB assay; assay type: functional; details: Mesocricetus auratus, BHK-21, 48 h; read-out: GI; outline: as §1
[15] = Anticancer activity against Syrian golden hamster BHK21 cells at 10 uM after 48 hrs by SRB assay; assay type: functional; details: Mesocricetus auratus, BHK-21, 48 h; read-out: GI; outline: as §1
[16] = target: Intestinal-type alkaline phosphatase (Bos taurus) (UniProt P19111); assay: as §4; set-up: concentration or dose not given beside the values
[17] = target: Acetylcholinesterase (Electrophorus electricus) (UniProt O42275); assay: as §3
Acetylcholinesterase (Electrophorus electricus), sequence (O42275 24-633 limits assumed): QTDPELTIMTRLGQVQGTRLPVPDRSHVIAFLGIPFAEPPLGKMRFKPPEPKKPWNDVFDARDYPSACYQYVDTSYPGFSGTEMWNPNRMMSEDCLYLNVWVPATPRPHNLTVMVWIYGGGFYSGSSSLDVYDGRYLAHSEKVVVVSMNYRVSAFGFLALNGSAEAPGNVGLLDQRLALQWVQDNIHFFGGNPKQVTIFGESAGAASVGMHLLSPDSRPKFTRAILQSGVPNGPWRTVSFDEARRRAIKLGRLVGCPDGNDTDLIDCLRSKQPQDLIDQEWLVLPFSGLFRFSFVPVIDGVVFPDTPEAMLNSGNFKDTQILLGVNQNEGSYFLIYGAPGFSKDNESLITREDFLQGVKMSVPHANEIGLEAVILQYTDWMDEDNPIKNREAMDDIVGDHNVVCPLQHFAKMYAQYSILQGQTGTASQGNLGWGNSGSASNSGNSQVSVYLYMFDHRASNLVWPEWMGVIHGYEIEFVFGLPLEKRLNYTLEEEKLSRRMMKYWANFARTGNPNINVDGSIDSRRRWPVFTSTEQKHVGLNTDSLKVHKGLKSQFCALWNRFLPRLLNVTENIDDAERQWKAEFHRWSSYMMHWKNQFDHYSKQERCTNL

Cholinesterase, sequence (P06276 whole entry): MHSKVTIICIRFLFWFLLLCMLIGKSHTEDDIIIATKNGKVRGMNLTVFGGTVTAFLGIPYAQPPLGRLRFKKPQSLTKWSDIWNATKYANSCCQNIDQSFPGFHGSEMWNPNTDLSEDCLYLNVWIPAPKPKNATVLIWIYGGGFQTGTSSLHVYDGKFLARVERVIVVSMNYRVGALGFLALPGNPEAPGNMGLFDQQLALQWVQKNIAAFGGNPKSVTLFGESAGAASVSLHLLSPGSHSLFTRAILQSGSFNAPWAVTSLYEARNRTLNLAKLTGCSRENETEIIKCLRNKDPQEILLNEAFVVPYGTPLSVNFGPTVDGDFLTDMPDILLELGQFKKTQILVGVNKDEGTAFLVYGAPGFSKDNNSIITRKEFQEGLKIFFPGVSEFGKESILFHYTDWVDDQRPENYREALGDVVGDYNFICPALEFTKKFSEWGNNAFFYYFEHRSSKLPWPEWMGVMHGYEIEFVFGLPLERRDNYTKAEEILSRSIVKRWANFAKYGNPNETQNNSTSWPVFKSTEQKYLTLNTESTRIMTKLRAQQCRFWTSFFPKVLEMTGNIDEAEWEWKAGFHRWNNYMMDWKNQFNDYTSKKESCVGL
Intestinal-type alkaline phosphatase, sequence (P19111 whole entry): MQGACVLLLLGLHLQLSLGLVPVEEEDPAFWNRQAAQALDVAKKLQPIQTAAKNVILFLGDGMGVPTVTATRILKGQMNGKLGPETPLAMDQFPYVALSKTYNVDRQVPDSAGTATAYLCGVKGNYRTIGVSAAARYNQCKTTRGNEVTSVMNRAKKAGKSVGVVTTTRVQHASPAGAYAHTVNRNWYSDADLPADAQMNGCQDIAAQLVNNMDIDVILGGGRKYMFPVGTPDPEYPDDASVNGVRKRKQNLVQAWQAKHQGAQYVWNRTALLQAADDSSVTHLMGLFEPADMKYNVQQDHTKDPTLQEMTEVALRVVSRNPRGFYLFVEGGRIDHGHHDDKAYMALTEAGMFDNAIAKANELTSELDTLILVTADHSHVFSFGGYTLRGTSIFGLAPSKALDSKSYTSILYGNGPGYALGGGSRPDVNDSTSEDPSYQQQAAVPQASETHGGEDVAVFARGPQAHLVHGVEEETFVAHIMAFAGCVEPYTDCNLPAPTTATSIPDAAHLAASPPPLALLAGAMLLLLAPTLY
Acetylcholinesterase, sequence (O42275 whole entry): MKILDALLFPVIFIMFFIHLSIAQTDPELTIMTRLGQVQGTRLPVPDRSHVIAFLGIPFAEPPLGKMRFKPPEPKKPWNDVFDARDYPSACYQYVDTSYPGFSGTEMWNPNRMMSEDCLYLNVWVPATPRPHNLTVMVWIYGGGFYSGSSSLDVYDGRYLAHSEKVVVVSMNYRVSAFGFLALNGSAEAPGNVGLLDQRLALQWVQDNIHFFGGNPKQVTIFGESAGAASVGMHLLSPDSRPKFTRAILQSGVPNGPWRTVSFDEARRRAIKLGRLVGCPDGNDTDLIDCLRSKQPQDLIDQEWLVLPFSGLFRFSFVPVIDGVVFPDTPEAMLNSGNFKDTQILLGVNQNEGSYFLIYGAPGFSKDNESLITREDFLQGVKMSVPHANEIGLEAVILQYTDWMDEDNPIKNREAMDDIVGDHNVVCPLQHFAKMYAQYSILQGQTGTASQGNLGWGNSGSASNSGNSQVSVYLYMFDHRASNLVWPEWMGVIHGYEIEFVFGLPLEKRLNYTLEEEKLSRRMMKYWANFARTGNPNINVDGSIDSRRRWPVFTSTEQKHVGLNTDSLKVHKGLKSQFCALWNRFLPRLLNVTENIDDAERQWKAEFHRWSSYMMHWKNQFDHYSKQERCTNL
Intestinal-type alkaline phosphatase (Bos taurus), sequence (P19111 20-506 limits assumed): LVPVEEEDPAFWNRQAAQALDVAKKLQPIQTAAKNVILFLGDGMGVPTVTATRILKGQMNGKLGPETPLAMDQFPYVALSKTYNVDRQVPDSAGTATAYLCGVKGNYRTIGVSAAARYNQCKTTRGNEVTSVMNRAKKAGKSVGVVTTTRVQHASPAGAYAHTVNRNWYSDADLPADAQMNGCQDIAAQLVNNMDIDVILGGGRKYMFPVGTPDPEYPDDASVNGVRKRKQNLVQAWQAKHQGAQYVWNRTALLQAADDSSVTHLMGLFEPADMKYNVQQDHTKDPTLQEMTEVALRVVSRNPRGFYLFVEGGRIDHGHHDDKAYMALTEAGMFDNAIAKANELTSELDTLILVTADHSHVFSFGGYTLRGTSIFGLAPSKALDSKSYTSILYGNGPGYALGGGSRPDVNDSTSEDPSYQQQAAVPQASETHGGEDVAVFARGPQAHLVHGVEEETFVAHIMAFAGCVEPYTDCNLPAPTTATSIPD

With `Oc1ccc(OCc2nn3c(-c4ccncc4)nnc3s2)cc1` the inhibition of growth at 1 µM [1] was 53.7%, the inhibition at 10 µM [2] was 45.3% and the inhibition of growth at 100 µM [3] was 63.7%. It also gave an inhibition of growth at 0.1 µM [4] of 52.6%, an IC50 [5] of 15.6 µM and an IC50 [6] of 5.61 µM. The inhibition at 100 µM [7] was 48%, the inhibition of growth at 0.1 µM [8] was 51.6% and the inhibition at 0.1 µM [9] was 37.2%. For the same compound, the inhibition of growth at 1 µM [10] was 56.3%, the IC50 [11] was 39.1 µM and the inhibition at 1 µM [12] was 41.9%. It also gave an inhibition of growth at 10 µM [13] of 60.9%, an inhibition of growth at 100 µM [14] of 60.5% and an inhibition of growth at 10 µM [15] of 56.2%.

`Clc1cccc(C2=Nn3c(nnc3-c3ccncc3)SC2)c1` showed an inhibition of growth at 1 µM [1] of 50.3%, an inhibition at 10 µM [2] of 38.3% and an inhibition of growth at 100 µM [3] of 67.4%. The inhibition of growth at 0.1 µM [4] was 57.4%, the IC50 [5] was 22.7 µM and the inhibition [16] was 48%. It also gave an inhibition at 100 µM [7] of 41.8%, an inhibition of growth at 0.1 µM [8] of 46.2% and an inhibition at 0.1 µM [9] of 31.7%. The inhibition of growth at 1 µM [10] was 60.8%, the IC50 [11] was 39.4 µM and the inhibition at 1 µM [12] was 34.6%. The inhibition of growth at 10 µM [13] was 63.8%, the inhibition of growth at 100 µM [14] was 56.4% and the inhibition of growth at 10 µM [15] was 53.3%.

`Clc1ccc(C2=Nn3c(nnc3-c3ccncc3)SC2)cc1Cl` showed an inhibition of growth at 1 µM [1] of 56.5%, an inhibition at 10 µM [2] of 56.4% and an inhibition of growth at 100 µM [3] of 72.1%. For the same compound, the inhibition of growth at 0.1 µM [4] was 59.4%, the inhibition [17] was 46% and the IC50 [6] was 1.32 µM. For the same compound, the inhibition at 100 µM [7] was 59.8%, the inhibition of growth at 0.1 µM [8] was 52.8% and the inhibition at 0.1 µM [9] was 49.3%. For the same compound, the inhibition of growth at 1 µM [10] was 63.5%, the IC50 [11] was 12.2 µM and the inhibition at 1 µM [12] was 52.3%. It also gave an inhibition of growth at 10 µM [13] of 67.4%, an inhibition of growth at 100 µM [14] of 63.5% and an inhibition of growth at 10 µM [15] of 59.4%.

For `COc1ccc(OCc2nn3c(-c4ccncc4)nnc3s2)cc1`, the inhibition of growth at 1 µM [1] was 68.8%, the inhibition at 10 µM [2] was 57.2% and the inhibition of growth at 100 µM [3] was 68.9%. For the same compound, the inhibition of growth at 0.1 µM [4] was 57.2%, the IC50 [5] was 0.77 µM and the IC50 [6] was 3.72 µM. The inhibition at 100 µM [7] was 60.5%, the inhibition of growth at 0.1 µM [8] was 63.3% and the inhibition at 0.1 µM [9] was 49.6%. The inhibition of growth at 1 µM [10] was 61.7%, the IC50 [11] was 37.9 µM and the inhibition at 1 µM [12] was 52.2%. For the same compound, the inhibition of growth at 10 µM [13] was 65.6%, the inhibition of growth at 100 µM [14] was 74% and the inhibition of growth at 10 µM [15] was 71.9%.

For `Fc1cccc(C2=Nn3c(nnc3-c3ccncc3)SC2)c1`, the inhibition of growth at 1 µM [1] was 56.9%, the inhibition at 10 µM [2] was 49.6% and the inhibition of growth at 100 µM [3] was 78.6%. It also gave an inhibition of growth at 0.1 µM [4] of 69.6%, an IC50 [5] of 18.6 µM and an IC50 [6] of 9.83 µM. The inhibition at 100 µM [7] was 52.3%, the inhibition of growth at 0.1 µM [8] was 54.6% and the inhibition at 0.1 µM [9] was 44.9%. The inhibition of growth at 1 µM [10] was 72.3%, the inhibition [11] was 38.7% and the inhibition at 1 µM [12] was 46.1%. It also gave an inhibition of growth at 10 µM [13] of 75.6%, an inhibition of growth at 100 µM [14] of 64.3% and an inhibition of growth at 10 µM [15] of 61.2%.

With `Nn1c(S)nnc1-c1ccncc1` the inhibition of growth at 1 µM [1] was 42.1%, the inhibition at 10 µM [2] was 36.7% and the inhibition of growth at 100 µM [3] was 51.5%. The inhibition of growth at 0.1 µM [4] was 40.4%, the IC50 [5] was 13.5 µM and the IC50 [6] was 4.43 µM. For the same compound, the inhibition of growth at 100 µM ([7]; read-out: GI) was 39.5%, the inhibition of growth at 0.1 µM [8] was 39.6% and the inhibition at 0.1 µM [9] was 30.9%. The inhibition of growth at 1 µM [10] was 43.4%, the IC50 [11] was 49.6 µM and the inhibition at 1 µM [12] was 33.6%. It also gave an inhibition of growth at 10 µM [13] of 47.4%, an inhibition of growth at 100 µM [14] of 48.3% and an inhibition of growth at 10 µM [15] of 45.1%.

`Oc1ccccc1OCc1nn2c(-c3ccncc3)nnc2s1` showed an inhibition of growth at 1 µM [1] of 46.3%, an inhibition at 10 µM [2] of 34.6% and an inhibition of growth at 100 µM [3] of 41.8%. For the same compound, the inhibition of growth at 0.1 µM [4] was 31.8%, the IC50 [5] was 54 µM and the inhibition [16] was 46%. The inhibition at 100 µM [7] was 37.2%, the inhibition of growth at 0.1 µM [8] was 43.8% and the inhibition at 0.1 µM [9] was 27.8%. For the same compound, the inhibition of growth at 1 µM [10] was 35.9%, the IC50 [11] was 18 µM and the inhibition at 1 µM [12] was 31.2%. The inhibition of growth at 10 µM [13] was 37.3%, the inhibition of growth at 100 µM [14] was 53.8% and the inhibition of growth at 10 µM [15] was 49.9%.

With `Fc1ccc(OCc2nn3c(-c4ccncc4)nnc3s2)cc1` the inhibition of growth at 1 µM [1] was 45.4%, the inhibition at 10 µM [2] was 51.4% and the inhibition of growth at 100 µM [3] was 32%. It also gave an inhibition of growth at 0.1 µM [4] of 21.3%, an IC50 [5] of 36.8 µM and an IC50 [6] of 2.59 µM. The inhibition at 100 µM [7] was 53.8%, the inhibition of growth at 0.1 µM [8] was 43.8% and the inhibition at 0.1 µM [9] was 46.7%. For the same compound, the inhibition of growth at 1 µM [10] was 25.6%, the IC50 [11] was 54.1 µM and the inhibition at 1 µM [12] was 49.1%. The inhibition of growth at 10 µM [13] was 28.5%, the inhibition of growth at 100 µM [14] was 52.7% and the inhibition of growth at 10 µM [15] was 48.3%.
